What was measured:
[1] = Antitumor activity against mouse EAT implanted in Balb/C mouse assessed as change in paw volume at 300 mg/kg, po administered on day 3 post tumor inoculation measured on day 3 by plethysmometer analysis (reference value: 40.2 +/- 7.0%); type: functional
[2] = Antitumor activity against mouse EAT implanted in Balb/C mouse assessed as change in paw volume at 100 mg/kg, po administered on day 3 post tumor inoculation measured on day 9 by plethysmometer analysis (reference value: 95.5 +/- 5.2%); type: functional
[3] = Antitumor activity against mouse EAT implanted in Balb/C mouse assessed as change in paw volume at 300 mg/kg, po administered on day 3 post tumor inoculation measured on day 15 by plethysmometer analysis (reference value: 166.5 +/- 6.0%); type: functional
Mus musculus = test: Acute toxicity in Balb/C mouse assessed as pain, suffering and impending death at 200 to 400 mg/kg, po; type: organism-based; conditions: in vivo
Method in brief: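 Fixed dose procedure following OECD guideline; Balb/C mice (20-35 g) fasted 16 h, groups of 5 given single oral doses stepwise at 600, 400 and 200 mgKg-1; survival and clinical signs of pain, suffering and impending death recorded per OECD guidance.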

[4] = Antitumor activity against mouse EAT implanted in Balb/C mouse assessed as change in paw volume at 30 mg/kg, po administered on day 3 post tumor inoculation measured on day 9 by plethysmometer analysis (reference value: 95.5 +/- 5.2%); type: functional
[5] = Antitumor activity against mouse EAT implanted in Balb/C mouse assessed as change in paw volume at 100 mg/kg, po administered on day 3 post tumor inoculation measured on day 15 by plethysmometer analysis (reference value: 166.5 +/- 6.0%); type: functional
[6] = Antitumor activity against mouse EAT implanted in Balb/C mouse assessed as change in paw volume at 300 mg/kg, po administered on day 3 post tumor inoculation measured on day 6 by plethysmometer analysis (reference value: 86.1 +/- 5.7%); type: functional
[7] = Antitumor activity against mouse EAT implanted in Balb/C mouse assessed as change in paw volume at 300 mg/kg, po administered on day 3 post tumor inoculation measured on day 12 by plethysmometer analysis (reference value: 125.5 +/- 7.5%); type: functional

## S=C(N/N=C/c1cccs1)Nc1ccc(Br)cc1
[1]
  Activity: 39.4%
[2]
  Activity: 73.7%
[3]
  Activity: 106%
Mus musculus
  Activity: Non-toxic
[4]
  Activity: 57.1%
[5]
  Activity: 118.6%
[6]
  Activity: 75.1%
[7]
  Activity: 64%
